EBNA-1 inh – EBNA-1 DNA-binding inhibitors, primary screen, biochemical, fluorescence polarization; 300,000 compounds, 0.34% hits; inhibition, % at 14.8 µM; AID 1950, 2009; in the data active means inhibition above about 28%
LANA-H2B inh – blockers of LANA interaction with H2A/H2B – biochemical, FP readout, HTS, primary screen; inhibition, % (test concentration not listed); Protein LANA1 (Human herpesvirus 8 type P (isolate GK18)), Q9QR71; cell-free LANA-H2A/H2B peptide, fluorescence polarization; 320,000 compounds, 0.6% hits; in the data active means inhibition mostly above about 10%, no sharp cut-off; inactive means mostly below about 6.7%
ZTA DNA inh – counter-screen for EBNA-1 inhibitors: inhibitors of Epstein-Barr virus ZTA | ZTA-DNA binding, fluorescence polarization | inhibition, % at 11 µM | 320,000 compounds, 0.15% hits | P03206; in the data active means inhibition above about 33%
Target sequence (P03206 whole entry, looked up): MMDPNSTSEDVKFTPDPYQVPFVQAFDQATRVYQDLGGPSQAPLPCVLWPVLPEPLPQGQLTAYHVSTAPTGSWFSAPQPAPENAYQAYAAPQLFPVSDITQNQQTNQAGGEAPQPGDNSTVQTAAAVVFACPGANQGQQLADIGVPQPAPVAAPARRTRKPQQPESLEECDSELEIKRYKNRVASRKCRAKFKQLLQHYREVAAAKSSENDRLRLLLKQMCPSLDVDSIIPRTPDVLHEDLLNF
CSN deneddyl inh – inhibitors of CSN-mediated cullin deneddylation, primary screen, biochemical, fluorescence polarization, uHTS; Purified CSN, SCF-Nedd8-OG deneddylation; AID 651999, 2013; 360,000 compounds, 0.38% hits; inhibition, % at 12.5 µM;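 active means pattern-corrected inhibition above about 35%, with an unprinted fluorescence ratio check between 0.5 and 1.5, limit read from the data, passing the limit was not always enough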
Target sequence (Q92905 whole entry, looked up, one chain of several): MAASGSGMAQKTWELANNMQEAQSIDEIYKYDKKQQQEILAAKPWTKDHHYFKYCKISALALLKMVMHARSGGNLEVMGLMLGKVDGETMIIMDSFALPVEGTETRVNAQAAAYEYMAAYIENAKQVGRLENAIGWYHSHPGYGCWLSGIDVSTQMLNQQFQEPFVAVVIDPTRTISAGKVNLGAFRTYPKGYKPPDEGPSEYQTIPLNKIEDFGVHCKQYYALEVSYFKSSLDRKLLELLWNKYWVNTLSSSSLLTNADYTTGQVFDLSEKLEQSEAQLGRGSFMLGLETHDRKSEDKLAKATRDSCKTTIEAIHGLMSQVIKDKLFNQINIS
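test system = HEK293T-derived human Csn5 enzyme | amount = 0.24 nM Csn5 enzyme, final concentration | medium = Tris/NaCl/DTT buffer, pH 7.5 | schedule = 90 min reaction at room temperature | signal = FP | evaluation = inhibition of Csn5 cleavage, % | compound dosing = single dose of 12.5 µM compound with 0.25% DMSO | probe or stimulus = 10 nM SCFSkp2-Nedd8OG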
HNF4A DNA FP – change in binding of human HNF4A to DNA, primary screen, biochemical, fluorescence polarization, FITC-DNA. 360,000 compounds, 0.3% hits. 1 h. AID 1224865, 2016. Hepatocyte nuclear factor 4-alpha (Homo sapiens), P41235. activity change, % at 10 µM; in the data active means activity change above about 30%, passing the limit was not always enough
A1 inh – caspase 3/7 activation in MEF A1-2A-BIM cells, primary screen, A1 inhibitor project, cell-based, luminescence, HTS | Caspase-Glo 3/7 luminescence, 3 h; percent of clofoctol response, vehicle zero | 330,000 compounds, 0.066% hits | caspase activation, % (no concentration beside the values);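 active means over half of replicate activation scores above 10%, or exactly half above 10 with the replicate mean above 10; inconclusive means replicate mean below 10 yet half the replicates above 10; inactive means over half of replicates below 10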
EBNA-1 confirm – EBNA-1 DNA-binding inhibitors, retest, confirmation, biochemical, fluorescence polarization, triplicate. AID 2292, 2010. shares compounds with EBNA-1 inh. Recombinant EBNA-1 DBD, Cy5-DNA fluorescence polarization. 830 compounds, 35% hits. inhibition, % at 14.8 µM;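 active means mean inhibition across replicates above a set limit taken from the earlier primary screen, cut at about 28% in these data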
ZTA counter trip – EBV Zta DNA binding inhibitors, counter-screen for EBNA-1 inhibitor project, biochemical, fluorescence polarization, triplicate; 830 tested, under 10 active; Zta-ZRE DNA binding, Cy5 fluorescence polarization; shares compounds with EBNA-1 inh; inhibition, % at 11.1 µM; AID 2328, 2010;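 active means mean inhibition over triplicates above a set limit taken from the primary EBNA-1 screen, cut at about 37% in these data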;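 further: purified full length Zta protein with Cy5 labeled ZRE DNA probe; inhibitors lower polarization by freeing the labeled DNA probe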
Each line names hits and unclear results; the compound was inactive in the other large screens (follow-up assays come after a bar, where shown). Compounds with a hit are over-represented: about 1.5% of the library has one in this group of screens.

COc1n[nH]c(C(=O)Nc2nc3ccccc3s2)c1[N+](=O)[O-]	EBNA-1 inh 34 | EBNA-1 confirm inactive | ZTA counter trip inactive
O=C(CN1C(=O)S/C(=C\C=C\c2ccccc2)C1=O)Nc1ccc(O)cc1	EBNA-1 inh 52.0 | EBNA-1 confirm inactive | ZTA counter trip inactive
COc1ccc(N2CCN(S(C)(=O)=O)CC2)cc1	none (no result: A1 inh)
CN(C)CC/C=C1\c2ccccc2Sc2ccc(Cl)cc21	none
O=C(CCCCCn1c(=S)[nH]c2ccccc2c1=O)NCc1ccc2c(c1)OCO2	EBNA-1 inh 32 | EBNA-1 confirm inactive | ZTA counter trip inactive
COc1ccc(-c2cn3c(C)c(C(=O)NCc4ccc5c(c4)OCO5)sc3n2)cc1	EBNA-1 inh 80 | EBNA-1 confirm 126 | ZTA counter trip inactive
O=C(Nc1cccc(NC(=O)c2ccc(F)cc2)c1)c1ccc(F)cc1	EBNA-1 inh 28.3 | EBNA-1 confirm inactive | ZTA counter trip inactive
O=C(Nc1cccc(NC(=O)c2cccs2)c1)c1ccc(Br)cc1	EBNA-1 inh 69.8 | EBNA-1 confirm 75.3 | ZTA counter trip inactive
Cc1ccc2nc3c(c(C(=O)OC4CCOC4=O)c2c1)CCCC3 (stereo not drawn)	EBNA-1 inh 29.5 | EBNA-1 confirm inactive | ZTA counter trip inactive
CCc1cccc(CC)c1NC(=O)COC(=O)/C(C#N)=C/c1ccc(OC)cc1	EBNA-1 inh 45.9 | EBNA-1 confirm inactive | ZTA counter trip inactive
CCOc1ccc(Nc2ncnc3c2nnn3Cc2ccccc2)cc1	EBNA-1 inh 36 | EBNA-1 confirm inactive | ZTA counter trip inactive
CCS(=O)(=O)N1CCN(S(=O)(=O)c2ccc(S(=O)(=O)NC3CC3)cc2)CC1	EBNA-1 inh 48 | EBNA-1 confirm 44 | ZTA counter trip inactive
COC(=O)[C@]1(C)N[C@H](CN(C)C(=O)Nc2ccc(C)cc2)[C@@H]2C(=O)N(Cc3ccccc3)C(=O)[C@@H]21	none (no result: EBNA-1 inh, ZTA DNA inh)
COc1ccc(OC)c(/C=N\NC(=O)c2cc3c(ccc4ccccc43)o2)c1	none
Cc1ccc(C(=O)COC(=O)CNC(=O)CN2C(=O)c3ccccc3C2=O)cc1	EBNA-1 inh 33 | EBNA-1 confirm 28 | ZTA counter trip inactive
Cc1cccc(NC(=O)CN2C(=O)N/C(=C\c3ccc(N4CCOCC4)cc3)C2=O)c1	EBNA-1 inh 34.1 | EBNA-1 confirm inactive | ZTA counter trip inactive
CC(=O)c1sc2nsc(SCCN3CCCCC3)c2c1N	none
O=C(Nc1cccc(-c2nnc(-c3ccccc3)o2)c1)C1CCCCC1	EBNA-1 inh 75 | EBNA-1 confirm 107 | ZTA counter trip inactive
Cc1cc(Br)ccc1NC(=O)CN(C)C(=O)C1CCN(C(=O)c2ccc(Cl)cc2)CC1	none (no result: EBNA-1 inh, LANA-H2B inh, ZTA DNA inh, A1 inh)
C=CCOC(=O)C1=C(C)NC(C)=C(C(=O)OCC=C)C1c1cn(-c2ccccc2)nc1-c1ccco1	EBNA-1 inh 53 | EBNA-1 confirm inactive | ZTA counter trip inactive
CCOC(=O)C1=C(C)Nc2nc(SCC)nn2C1c1ccc(OC)cc1 (stereo not drawn)	EBNA-1 inh 32.5 | EBNA-1 confirm inactive | ZTA counter trip inactive
O=C(N/N=C/c1cccnc1)/C(=C\c1cccs1)NC(=O)c1ccccc1	none
Cc1cc(C)n2c(NC3CCCCC3)c(-c3ccc(F)cc3)nc2n1	none (no result: EBNA-1 inh, LANA-H2B inh, ZTA DNA inh, A1 inh)
Cc1cnc(C(=O)Nc2ccc(S(=O)(=O)NCC(C)C)cc2)cn1	none
CCCCCn1c(=O)[nH]c2cc(C(=O)NCc3ccc4c(c3)OCO4)ccc2c1=O	EBNA-1 inh 31 | EBNA-1 confirm inactive | ZTA counter trip inactive
O=C(Nc1ccc(F)cc1)N(Cc1ccco1)Cc1cc2cc3c(cc2[nH]c1=O)OCO3	EBNA-1 inh 28, HNF4A DNA FP 42 | EBNA-1 confirm inactive | ZTA counter trip inactive
OCc1cn(-c2ccccc2)nc1-c1ccco1	none
CC(/C=C1\SC(=S)N(CCC(=O)Nc2ccc(O)cc2)C1=O)=C\c1ccccc1	EBNA-1 inh 34.0 | EBNA-1 confirm inactive | ZTA counter trip inactive
COC(=O)c1ccc2c(=O)n(CCCCCC(=O)NCc3ccc4c(c3)OCO4)c(=O)[nH]c2c1	EBNA-1 inh 63 | EBNA-1 confirm inactive | ZTA counter trip inactive
CCOC(=O)c1c(NC(=O)CSc2nnc(-c3cccc(C)c3)n2CC)sc(C(C)=O)c1C	none
Cc1cc(N2CCOCC2)ccc1/C=C1\NC(=O)N(CC(=O)Nc2ccccc2C)C1=O	EBNA-1 inh 41.5 | EBNA-1 confirm inactive | ZTA counter trip inactive
COC(=O)c1cc(-c2ccccc2)sc1N	none
Cc1nn(C)c(C(=O)N/N=C/c2ccc(-c3ccccc3)cc2)c1Cl	EBNA-1 inh 37.5 | EBNA-1 confirm 27.7 | ZTA counter trip inactive
Cc1ccc(-n2c(-c3ccccc3)c[n+]3c2CCc2ccccc2-3)c(C)c1	none
CSc1ccccc1NC(=O)Cn1nnc(-c2ccc(S(C)(=O)=O)cc2)n1	EBNA-1 inh 41 | EBNA-1 confirm 53 | ZTA counter trip inactive
COc1ccc(/C=C(\C#N)C(=O)OCC(=O)Nc2c(C)cccc2C)cc1	none
COc1ccccc1NS(=O)(=O)c1cc(NC(=O)CNC(=O)c2ccc(C)s2)ccc1Cl	none (no result: LANA-H2B inh)
COc1ccc(N2CC(O)=C(c3nc4ccccc4s3)C2=N)cc1	EBNA-1 inh 53 | EBNA-1 confirm 77 | ZTA counter trip inactive
CCOC(=O)N1CCN(C(=O)/C=C/c2cccc([N+](=O)[O-])c2)CC1	none
CC(=O)C1=C(O)C(=O)N(CCCn2ccnc2)C1c1ccc(Br)cc1 (stereo not drawn)	EBNA-1 inh 39.7 | EBNA-1 confirm inactive | ZTA counter trip inactive
COc1ccc(CCNC(=O)c2sc(=S)n(C)c2N)cc1	EBNA-1 inh 28 | EBNA-1 confirm inactive | ZTA counter trip inactive
CC1(c2ccccc2)NC(=O)N(CCN2C(=O)c3ccccc3C2=O)C1=O (stereo not drawn)	EBNA-1 inh 59 | EBNA-1 confirm inactive | ZTA counter trip inactive

Compound activity (PubChem)
